E-sel inducer – induces E-selectin expression in human endothelial cells; P16581; HUVEC E-selectin immunofluorescence imaging; normalized: neutral wells 0, TNF-alpha wells 100; activation, % at 7.58 µM; hit rate 0.37% among 260,000; AID 686992;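 active = mean E-selectin-positive cell signal at least 10% of the positive control, reached in at least 60% of replicates, without over 20% cell loss; inconclusive = no rule given, readout overlaps actives, possibly toxicity-flagged; inactive = the rest, including those meeting only one limit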
Target sequence (P16581 whole entry, looked up): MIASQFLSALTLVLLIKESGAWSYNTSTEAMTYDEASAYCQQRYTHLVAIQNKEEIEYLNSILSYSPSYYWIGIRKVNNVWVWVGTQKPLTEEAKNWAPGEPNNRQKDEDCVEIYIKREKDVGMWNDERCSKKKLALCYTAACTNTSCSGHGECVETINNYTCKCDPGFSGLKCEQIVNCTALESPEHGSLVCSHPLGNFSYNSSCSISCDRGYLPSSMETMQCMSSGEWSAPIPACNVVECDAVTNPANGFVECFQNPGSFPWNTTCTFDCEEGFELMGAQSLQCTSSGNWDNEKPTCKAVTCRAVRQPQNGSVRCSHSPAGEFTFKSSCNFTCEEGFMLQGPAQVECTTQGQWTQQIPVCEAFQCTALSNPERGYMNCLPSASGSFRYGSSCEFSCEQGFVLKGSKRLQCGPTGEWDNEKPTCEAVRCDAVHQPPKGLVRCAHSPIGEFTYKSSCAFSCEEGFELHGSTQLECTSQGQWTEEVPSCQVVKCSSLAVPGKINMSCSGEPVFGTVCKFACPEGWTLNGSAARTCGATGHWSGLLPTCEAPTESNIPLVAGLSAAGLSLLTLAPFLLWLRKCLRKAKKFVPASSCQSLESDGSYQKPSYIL
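assay system = HUVEC, human umbilical vein endothelial cells | input = 3,000 HUVEC seeded per well | medium = EGM-2 growth medium on 0.1% gelatin-coated wells | dosing = one compound dose added by pin transfer | signal = immunofluorescence imaging | read-out basis = % PE-positive cells | control set = TNF-alpha, DMSO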
SIRT5 block – blocks human SIRT5 desuccinylation of peptide | Q9NXA8 | Purified SirT5, succinyl-peptide AMC, trypsin-coupled fluorescence | inhibition, % at 15 µM | hit rate 1.1% among 330,000; in the data active = inhibition above about 15%; inconclusive = no clear call, values can overlap the other calls
PglD inh – blocks C. jejuni PglD acetyltransferase activity; purified PglD enzyme, DTNB colorimetric CoA detection; inhibition, % at 12.5 µM; hit rate 0.098% among 360,000; AID 602405; in the data active = inhibition above about 16%, passing the limit was not always enough; inconclusive = no clear call, values can overlap the other calls
ERAP1 HTS inh – ERAP1 (human) enzyme inhibition | inhibition, % at 10.7 µM | hit rate 0.15% among 340,000 | recombinant ERAP1, Leu-AMC fluorescence, 60 min | AID 652197 | Q9NZ08;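 active = mean replicate inhibition of at least 30%, or all replicates individually reaching that 30% level; inactive = mean below 30% and not every replicate reaching it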;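 also: 0% = neutral control wells and 100% = L-leucinethiol positive control wells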
DENV2 CPE rescue – inhibitors of DENV2 cytopathic effect; DENV2-infected cells, cytopathic effect rescue, plate reader; CPE inhibition, % at 9.99 µM; hit rate 1.7% among 350,000; in the data active = CPE inhibition above about 20%, passing the limit was not always enough; inconclusive = no clear call, values can overlap the other calls; tested in BHK-21 cells;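 also: 0% = median of neutral control wells and 100% = median of positive control wells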
* = called active by the depositor; ? = inconclusive; . = no result shown. This is a sample that favours compounds with a hit; in the whole collection about 2.5% have one here.

SMILES	E-sel inducer	SIRT5 block	PglD inh	ERAP1 HTS inh	DENV2 CPE rescue
CCC(=O)N1CC2(CN(C(=O)NC(C)C)C2)c2c(n(C)c3cc(OC)ccc23)[C@@H]1CO	1	.	.	1	2
Cc1cc(OCC(O)CNC(C)(C)C)ccc1Cl (stereo unspecified)	.	21*	.	1	-5
C[C@@H]1CN([C@@H](C)CO)C(=O)Cc2cc(NC(=O)C3CCCCC3)ccc2O[C@H]1CN(C)CC1CC1	0	2	-1	0	76*
COc1ccc2c3c(n(C)c2c1)[C@@H](CO)NCC31CN(Cc2cc(F)ccc2F)C1	0	.	.	.	31*
CN1c2ccc(-c3cccc(F)c3)cc2[C@H]2[C@H](CCN2C(=O)c2ccccc2F)[C@H]1CO	-1	6	5	0	69*
CCOC(=O)CSc1ncc(-c2ccccc2)nn1	.	.	1	.	.
O=C(Cc1ccccc1)N1C[C@H]2[C@@H](c3ccccc31)[C@@H](CO)N2C(=O)c1cccc(F)c1	1	-1	-4	-1	37*
OC(c1ccccc1)C(NCc1ccccc1)c1ccccc1 (stereo unspecified)	.	-2	-6	1	21*
C[C@H](CO)N1C[C@H](C)[C@H](CN(C)Cc2ccc(-c3ccccc3)cc2)Oc2ccc(NS(=O)(=O)c3ccc(F)cc3)cc2C1=O	2	15	0	1	-1
O=C(N[C@@H](Cc1ccccc1)C(=O)NC1CC1)c1ccc(Cl)cc1	.	25*	-5	-4	9
NC(=O)CSc1nnc(NC(=O)C2CC(=O)N(c3ccc(F)cc3)C2)s1 (stereo unspecified)	.	2	5	5	-4
O=C(NC1CCCC1)N1CCCCN2[C@H](C1)[C@H](c1ccc(/C=C/c3ccccc3)cc1)[C@@H]2CO	-1	28*	-2	1	-24
C[C@@H]1CN([C@@H](C)CO)C(=O)c2cc(NC(=O)C3CCCCC3)ccc2O[C@@H]1CN(C)Cc1ccc(-c2ccccc2)cc1	0	3	0	3	1
CCCC(=O)Nc1ccc2c(c1)C(=O)N(C)[C@H]1CC[C@H](CC(=O)NCc3cccc(F)c3)O[C@H]1CO2	0	-1	-1	3	5
C[C@@H]1CCCCO[C@@H](CN(C)Cc2ccccc2)[C@@H](C)CN([C@@H](C)CO)C(=O)c2cc(NS(=O)(=O)c3ccc(Cl)cc3)ccc2O1	.	18*	-3	-2	3
C[C@H](CO)N1C[C@H](C)[C@@H](CN(C)C)Oc2ccc(NC(=O)CCCN(C)C)cc2CC1=O	204*	-1	0	-3	15
COc1ccc(S(=O)(=O)Nc2ccc3c(c2)C(=O)N([C@@H](C)CO)C[C@@H](C)[C@H](CN(C)S(=O)(=O)c2cccs2)OCCCC[C@H](C)O3)cc1	.	10	2	3	26*
NC(=O)N1OCC2COc3ccc4ccccc4c3C21 (stereo unspecified)	.	.	-1	.	.
O=C(COc1cc(F)ccc1[N+](=O)[O-])Nc1ccc(N2CCOCC2)cc1	0	1	.	7	?
Cc1ccsc1/C=N/NC(=O)c1ccc(-n2cccc2)cc1	.	0	.	13	-2
O=C(c1ccccc1)N1C[C@H]2[C@@H](c3ccccc31)[C@H](CO)N2C(=O)c1ccccn1	0	1	3	3	25*
CCN1C(=O)[C@H]2[C@@H](c3ccc(OC)cc3)N[C@]3(CCCN(Cc4cccn4C)C3=O)[C@H]2C1=O	0	-2	-4	-2	-3
C[C@@H]1CN([C@@H](C)CO)C(=O)c2cc(C#Cc3cccc(F)c3)cnc2O[C@@H]1CN(C)C(=O)C1CCC1	0	1	3	-3	87*
CN(C)C(CNC(=S)Nc1cccc(Cl)c1)c1cccnc1 (stereo unspecified)	.	0	.	-1	-1
CSc1cccc(NC(=O)CC2Oc3ccccc3NC2=O)c1 (stereo unspecified)	.	-4	-2	-1	37*
SMILES	E-sel inducer	SIRT5 block	PglD inh	ERAP1 HTS inh	DENV2 CPE rescue
Cc1noc(C)c1NC(=O)Nc1ccc2c(c1)C(=O)N([C@H](C)CO)C[C@@H](C)[C@@H](CN(C)CC1CCCCC1)O2	-2	10	0	-1	18
O=S(=O)(O)c1cccc2c(N=Nc3ccc(O)c4ncccc34)cccc12	.	34*	0	15	.
NC[C@@H]1O[C@H](C23CC4CC(CC(C4)C2)C3)Cc2c1ccc(O)c2O	0	-1	6	31*	4
COc1cc(NC(=O)COC(=O)CNC(=O)c2ccc(C)cc2)c(C)cc1[N+](=O)[O-]	0	20*	.	0	2
CCOc1ncccc1C(=O)OCC(=O)c1ccc[nH]1	.	.	4	.	.
COc1ccc(CN2C(=O)C(CC(=O)NCCc3ccccn3)CC(C(=O)N3CCOCC3)=C2C)cc1 (stereo unspecified)	0	21*	-2	-1	-7
C[C@H]1CN([C@@H](C)CO)S(=O)(=O)c2ccc(/C=C/c3ccccc3)cc2O[C@H]1CN(C)C(=O)NC1CCCC1	-2	19*	2	-1	?
C[C@@H]1CCCCO[C@@H](CN(C)Cc2ccc3c(c2)OCO3)[C@@H](C)CN([C@H](C)CO)C(=O)c2cc(NS(=O)(=O)c3cccs3)ccc2O1	0	.	5	.	-2
O=C(c1ccncc1)N(c1ccc(N2CCOCC2)cc1)C(c1ccccc1)c1nc2ccccc2[nH]1 (stereo unspecified)	0	-2	-2	2	-2
COc1ccc(-n2cnnc2SCC(=O)Nc2cc(C)on2)cc1	.	-5	.	7	-10
CCC(c1nnnn1-c1c(C)cccc1C)N1CCN(C/C=C/c2ccccc2)CC1 (stereo unspecified)	1	14	-5	4	106*
O=S(=O)(Nc1cccc(-n2cnnn2)c1)c1cc(Cl)ccc1Cl	0	10	-6	-1	1
CCOC(=O)c1c(NC(=O)CS(=O)(=O)c2cn(CC)c3ccccc23)sc2c1CCCCC2	0	13	6	0	4
Cc1cccc(S(=O)(=O)N2CCCCN3[C@H](CO)[C@@H](c4ccc(-c5ccccc5)cc4)[C@@H]3C2)c1	.	16*	2	4	1
COc1cc(CNC(=O)Nc2nc(C(N)Cc3ccc(Cl)cc3)cs2)cc(OC)c1OC (stereo unspecified)	0	.	4	-3	?
CCOC(=O)[C@@H]1[C@H]2COc3ccc(Br)cc3[C@H]2N2C(=O)N(c3cccc(Cl)c3)C(=O)[C@]12C	0	-12	5	3	9
c1ccc(-c2ccccc2OCCOCCN2CCNCC2)cc1	39*	-1	.	13	-7
CCCC(=O)Nc1ccc2c(c1)OC[C@@H](C)N(CCC(F)(F)F)C[C@H](C)[C@H](OC)CN(C)C2=O	0	4	-32	0	7
CCCCC[C@@H](C)N1C[C@H](COCc2ccccc2)Oc2cc(N3CCC[C@@H]3CO)ccc2S1(=O)=O	0	27*	.	3	-10
COc1ccc2c3c(n(C)c2c1)[C@H](CO)N(CC1CC1)CC31CCN(Cc2nccs2)CC1	0	.	.	.	45*
CC(C)COC(=O)CCn1[nH]c(=O)c2ccccc2c1=O	.	.	0	.	.
C[C@@H]1CN([C@H](C)CO)C(=O)c2cc(Br)cnc2O[C@@H]1CN(C)Cc1ccncc1	0	-4	0	-2	0
COc1ccc(Cl)cc1NC(=O)CN(C)C(=O)C1COc2ccccc2O1 (stereo unspecified)	1	1	7	-3	73*
Cc1cc(C)n(C2CCCCC2OC(=O)c2ccccc2F)n1 (stereo unspecified)	.	.	-4	.	.

Source: PubChem BioAssay
